LANA-H2B inh: blocks KSHV LANA binding to histone H2A/H2B; Q9QR71; cell-free LANA-H2A/H2B peptide, fluorescence polarization; inhibition, % (no concentration beside the values); hit rate 0.6% among 320,000; AID 2629; in the data active = inhibition mostly above about 10%, no sharp cut-off; inactive = mostly below about 6.7%
EBV gp42 block: EBV gp42 inhibition; Fluorescence polarization binding assay, mP read-out; Q1HVG2; hit rate 0.42% among 220,000; inhibition, % (tested at 21.74 µM); in the data active = inhibition above about 50%
RanGTP-Imp inh: inhibitors of RanGTP-importin-beta interaction, primary screen, biochemical, FRET, CFP-Ran, YFP-importin-beta, homogeneous | cell-free CFP-Ran/YFP-importin-beta FRET ratio | hit rate 1.1% among 300,000 | inhibition, % (concentration not given with the values) | AID 2216;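 active = more than half of the replicate wells show a fall in the fluorescence ratio signal beyond about 16%, limit read from the data, passing the limit was not always enough; inconclusive = exactly half of the replicate wells pass the set limit; inactive = fewer than half of replicates pass the limit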;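 also: 0% = DMSO wells and 100% = Ran loaded with GDP instead of GTP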
Runt-SMMHC FRET: blocks binding of human RUNX1 Runt domain to CBFb-SMMHC; inhibition, % at 20 µM; AID 1434; hit rate 0.74% among 220,000; Q01196+Q13951; Cerulean-Runt/Venus-CBFb-SMMHC FRET ratio 530/480, 1 h;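 active = mean inhibition across duplicate retests at 20 µM reaching about 50%, limit read from the data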;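 also: 0% = DMSO wells and 100% = wells with excess untagged CBFb-SMMHC; inhibitors lower the FRET ratio by blocking Runt binding to CBFb-SMMHC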
Runt-CBFb FRET: inhibitors of human RUNX1 Runt domain binding to CBFb; inhibition, % at 20 µM; Q01196+Q13951; hit rate 0.46% among 220,000; Cerulean-Runt/Venus-CBFb FRET ratio 530/480, 1 h;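 active = inhibition over about 50% at 20 µM in the single-dose screen, limit read from the data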;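 also: 0% = DMSO wells and 100% = excess unlabeled CBFb competitor control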
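Doses: 20 µM compound in 1% DMSO | Material: Cerulean-labeled Runt domain protein | Amount: Each fluorescent fusion protein 100 nM | Schedule: Two 1 h room-temperature incubations shielded from light | Measured by: FRET fluorescence | Evaluation: Loss of energy transfer signal | Controls: Unlabeled CBFb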
MEX-5 binding: C. elegans MEX-5 TCR-2 RNA binding activity | activity score (negative = inhibition of binding), % at 10 µM | hit rate 0.38% among 300,000 | Q9XUB2 | MEX-5/FITC-TCR2 RNA binding, fluorescence polarization; stronger effect = lower value;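 active = inhibition past about -25% in most replicates, and total fluorescence under double the plate's negative control median, limit read from the data; inconclusive = replicates evenly split on the limit, or fluorescence at least double controls; inactive = too little inhibition in most replicates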;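 also: 0% = DMSO and -100% = 5 µM competing unlabeled TCR2 RNA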
* hit, by the source's call; ? = inconclusive; . = no result shown. The list is not random: actives were taken first. Their share in the collection is about 2.4%.

SMILES	LANA-H2B inh	EBV gp42 block	RanGTP-Imp inh	Runt-SMMHC FRET	Runt-CBFb FRET	MEX-5 binding
Oc1cc(O)cc(-c2cc3ccc(O)cc3o2)c1	0	.	-3	.	.	-1
COc1ccc(CCNC(=O)Nc2cccs2)c(OC)c1	2	.	7	.	.	-2
Nc1cccc2c(=O)c3ccccc3[nH]c12	6	.	64*	.	.	-4
CCOc1ccc(C2CC(c3cccc(Cl)c3)n3nc(N)nc3N2)cc1 (configuration not stated)	5	-15	26*	4	-2	-1
COc1ccc2cc(/C=C3\SC(=S)NC3=O)c(N3CCOCC3)nc2c1	2	-7	-17	-124	-45	-26*
CCCCCCc1cc2cc(S(=O)(=O)c3ccc(C)cc3)c(=O)oc2cc1O	2	-5	163*	81	6	2
CC(C)N(C(=O)C[n+]1ccc(/C=N/O)cc1)C(C)C	2	77*	-3	-2	0	0
COc1cccc2[nH]c(C(=O)NN)c(N)c12	-6	-2	8	2	6	-1
Cn1c(=O)c([N+](=O)[O-])c(Cl)c2ccccc21	.	-6	-1	.	.	0
O=C1NC[C@H](Cc2ccccc2)N(CC2CCCCC2)C1=O	3	-19	1	1	1	-1
Cc1ccc(CNC(=O)C2CCC(=O)N(CCc3cccc(F)c3)C2)s1 (configuration not stated)	.	.	-4	.	.	1
O=C1NC(=S)S/C1=C/c1ccc(N2CCOCC2)o1	3	6	2	5	32	?
CCCCCCc1cc2cc(S(=O)(=O)c3ccc(Cl)cc3)c(=O)oc2cc1O	-5	-10	166*	81*	6	-1
Cc1nc(CSc2ccc(Cl)cc2)cc(N2CCOCC2)n1	5	-10	1	0	0	0
CCC(C)[C@H](NC(=O)[C@@H]1Cc2ccccc2CN1)C(=O)Nc1ccc2c(c1)OCO2 (some centres not stated)	-1	.	1	.	.	0
CN(CC(=O)Nc1cccc(F)c1)C(=O)CCCNC(=O)c1ccc(Cl)cc1	4	.	-1	.	.	0
Cc1cccc(C)c1OCC(O)Cn1ccnc1C (configuration not stated)	3	84*	4	2	2	0
CC(C)c1ccc(S(=O)(=O)c2cc3cc(Br)ccc3oc2=O)cc1	0	-5	4	-30	-10	3
O=C1/C(=N\S(=O)(=O)c2cccs2)C([n+]2ccc(CCCc3ccccc3)cc2)=C([O-])c2ccccc21	1	35	1	-4	-1	-40*
COCCNC(=O)/C(C#N)=C/c1ccc(OC(=O)c2cccs2)c(OC)c1	.	-8	1	1	-2	-1
OC1(C(F)(F)F)CC(c2ccc3ccccc3c2)=NO1 (configuration not stated)	-4	7	1	-2	0	2
O=c1c2c([nH]c3ccccc13)CCCC2	-5	-22	2	-2	-3	1
CCN(CC)c1ccc2cc(S(=O)(=O)c3ccc(Cl)cc3)c(=O)oc2c1	39*	159*	128*	81*	6	-6
CCCCNC(=O)/C=C1\Sc2ccccc2NC1=O	-1	-1	32*	3	1	-2
CN(C)/C=C1\C(=O)N(C)N=C1C(F)(F)F	0	-24	5	-1	1	-2
SMILES	LANA-H2B inh	EBV gp42 block	RanGTP-Imp inh	Runt-SMMHC FRET	Runt-CBFb FRET	MEX-5 binding
CC(=O)Nc1cc2cc(NS(=O)(=O)c3ccc(Cl)cc3)ccc2oc1=O	1	-14	-1	-4	-3	-1
CCN(CC)CCNC(=S)NC(=O)c1cn(-c2ccccc2)nc1-c1ccc(OC)cc1	-1	-2	7	1	-1	-3
COc1cccc(C2CC(c3ccc(Cl)cc3Cl)Nc3nc(N)nn32)c1 (configuration not stated)	10.0*	-16	4	-1	-1	-1
COc1ccc(-c2nn(CCC#N)cc2C(=O)Nc2cccc(C(=O)O)c2)cc1[N+](=O)[O-]	15*	.	1	.	.	-1
O=C(COc1ccc(Br)cc1)N(Cc1cccs1)C1CCS(=O)(=O)C1 (configuration not stated)	-7	.	18*	.	.	-3
Cc1ccc(C)c(N2CCN(C(=O)c3cc4ccccn4n3)CC2)c1	30*	11	-27	-2	-3	-29*
Cc1ccc2c(c1)N(CC(=O)N1CCCCC1C)C(=O)CO2 (configuration not stated)	1	.	0	.	.	1
COc1cccc2[nH]c3ccccc3c(=O)c12	2	.	127*	.	.	-1
Cc1ccc2nc(SC(C)C(=O)Nc3cccc([N+](=O)[O-])c3)[nH]c2c1 (configuration not stated)	0	6	-11	-2	2	-1
Cc1ccc(SCc2cc(=O)[nH]c(N3CCOCC3)n2)cc1	17*	-17	7	5	-1	-1
Cc1ccc(-c2nc3cccnc3s2)cc1NC(=O)C1c2ccccc2Oc2ccccc21	.	-113	?	-2	-6	2
O=c1oc2cc(O)ccc2cc1S(=O)(=O)c1ccccc1	5	.	133*	.	.	0
Cc1cc[n+](C2=C([O-])c3ccccc3C(=O)/C2=N\S(=O)(=O)c2cccs2)cc1C	-5	-4	-1	-5	-2	-34*
COc1ccccc1N1CCN(C(=O)c2cc3cc(C)ccc3[nH]2)CC1	15*	.	1	.	.	0
Cc1ccc(CNC(=O)C2CCC(=O)N(CCc3ccccc3)C2)s1 (configuration not stated)	18*	.	0	.	.	-2
Cc1ccc(S(=O)(=O)c2cc3cc(Br)ccc3oc2=O)cc1	.	4	3	-49	-8	1
Cc1ccc(NC(NC(=O)OCCn2c([N+](=O)[O-])cnc2C)C(Cl)(Cl)Cl)cc1 (configuration not stated)	-6	25	18*	-1	0	2
CC(C)(C)NC(=O)NC(=O)CSc1n[nH]c(-c2ccccc2Br)n1	2	-12	1	1	-2	3
COc1cc(/C=C(\C#N)C(=O)NCc2cccs2)ccc1O	3	-12	4	58*	23	4
CC(C)n1nc(C(=O)Nc2cccc(S(=O)(=O)N3CCCCC3)c2)c2ccccc2c1=O	-223	.	.	.	.	.
COc1ccccc1N1CCN(C(=O)c2cc3ccccc3[nH]2)CC1	-5	.	-5	.	.	1
O=S(=O)(NNC(=S)Nc1ccc(S(=O)(=O)Nc2ncccn2)cc1)c1ccc(Br)cc1	5	.	-2	.	.	-99*
COc1ccc([N+](=O)[O-])cc1N(CC(=O)NCCC1=CCCCC1)S(C)(=O)=O	-7	-20	-3	0	-1	4
O=C(c1cc2ccccn2n1)N1CCCC1	.	-12	.	1	2	.
